A selection: hits, their analogues and other compounds. The true share with any hit is near 1.3%.
TMEM16A inh: inhibitors of mouse TMEM16A calcium-activated chloride channel. normalized B-score (activity score, 25-100; higher = stronger inhibition) at 10 µM. 1.2% of 310,000 active. Q8BHY3. HEK293 TMEM16A/YFP iodide influx fluorescence, ionomycin;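 active = ratio plate-corrected score three or more library SD toward inhibition, starting fluorescence score within five deviations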;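 also: score derived from kinetic fluorescence span divided by baseline fluorescence per well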
MT1-MMP act inh: inhibitors of human MT1-MMP activation; P50281; HT1080 RFP-PRO-GFP cells, GFP/RFP ratio fluorescence, overnight; percent of plate control window, DMSO zero; GFP/RFP ratio change, % at 20 µM; 0.061% of 360,000 active; AID 651647;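 active = GFP/RFP ratio change of at least 30% with cell ATP level not reduced by more than half and red fluorescence within 50% of control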
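Compound: 20 µM single dose, 1% DMSO / System: HT1080 RFP-PRO-GFP cells / Controls: DMSO and RFP-L50D-GFP cell wells / Read-out basis: GFP/RFP fluorescence ratio / Schedule: overnight compound exposure at 37 °C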
ANO1 activ: activates or potentiates the mouse TMEM16A chloride channel | Q8BHY3 | HEK293 TMEM16A/YFP-H148Q/I152L, iodide quench fluorescence; stronger effect = lower value | B-score at 10 µM | 0.3% of 340,000 active | AID 623877;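 active = fluorescence-ratio B-score plate-corrected deviation score at least 3 library SD below zero, with starting fluorescence score within 5 deviations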;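 also: channel opened by trigger with iodide after compound preincubation; score built on the fluorescence ratio of max minus min over baseline; more negative score means more quench and so TMEM16A activation or potentiation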
DAGLB inhibitor: blocks human DAGLB lipase activity; inhibition, % at 5.17 µM; HEK293T DAGLB membrane lysate, EnzChek fluorogenic substrate; 0.059% of 340,000 active; in the data active = inhibition above about 34%;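 also: 0% = enzyme with vehicle and 100% = wells lacking enzyme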
TMEM16A reconf: reconfirmed blocker of mouse TMEM16A calcium-activated chloride channel; shares compounds with TMEM16A inh; HEK293 TMEM16A/YFP-H148Q, iodide quench fluorescence; ionomycin added to raise cell calcium; inhibition, % at 10 µM; 39% of 2,300 active;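 active = mean duplicate percent inhibition, scaled so buffer wells are 0 and the reference blocker 100, over three buffer SD above buffer mean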
TMEM16A Ca cntr: counter-screen for TMEM16A inhibitors: effect on calcium mobilization. shares compounds with TMEM16A inh. TMEM16A/YFP HEK293, Fluo4 calcium mobilization. calcium response (% of ionomycin), % at 10 µM. 2% of 2,300 active. AID 652231;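 active = duplicate-averaged calcium signal over 20% of the ionomycin maximum, relative to buffer baseline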;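 also: each well's signal is peak minus trough fluorescence divided by its pre-addition baseline; 0% = buffer wells and 100% = ionomycin wells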
Parental YFP cnt: parental YFP-HEK293 iodide quench counter-screen activity; shares compounds with TMEM16A inh; ionomycin; YFP ratio F(max-min)/F0 at 10 µM; 2,300 tested, under 10 active;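 active = yellow fluorescent protein signal ratio exceeding the buffer control mean by over 5 SD of those controls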;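 also: ratio is mean of duplicate wells from kinetic YFP trace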
ClC-1 inh: rat ClC-1 inhibition, TMEM16A specificity screen; shares compounds with TMEM16A inh; CHO ClC-1-YFP, iodide influx fluorescence quench; iodide control reads 0, buffer control 100; ratio percent, % at 10 µM; 2,300 tested, under 10 active; AID 652236;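 active = duplicate-mean ratio percent above the mean of iodide-only control wells, which defines zero, plus 5 of their SD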;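 also: higher percent means stronger block of ClC-1 iodide influx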
* hit, by the source's call; i = inactive; . = no result given; ! = a repeat was not active.

SMILES | TMEM16A inh | MT1-MMP act inh | ANO1 activ | DAGLB inhibitor | TMEM16A reconf | TMEM16A Ca cntr | Parental YFP cnt | ClC-1 inh
O=C(O)CCCN1C(=O)/C(=C\c2ccccc2OCc2ccccc2)SC1=S | 25* | 2 | i | 12 | i | i | -1.2 | -34
CC(=O)Nc1ccc(S(=O)(=O)Nc2cccc(-c3nc4ccccc4o3)c2)cc1 | 100* | 4 | i | 0 | i | i | -0.96 | -11
Cc1ccc(S(=O)(=O)N2CCCCC2)cc1NC(=O)c1ccc(=O)[nH]c1 | . | 4 | . | 0 | . | . | . | .
COC(=O)[C@]12CCCCC=C1N(Cc1ccc(Cl)cc1Cl)C(=O)[C@H](CC(=O)N1CCN(C(=O)C3CC3)CC1)C2 | . | 1 | . | . | . | . | . | .
COc1ccc([N+](=O)[O-])cc1NCc1ccccc1C | 100* | 13 | i | 2 | i | i | -1.2 | -9
Cc1ccc(NC(=O)c2cncc(Br)c2)nc1 | i | 0 | i | -5 | . | . | . | .
Cc1ccsc1C=Nc1c(C)n(C)n(-c2ccccc2)c1=O | i | 1 | i | 5 | . | . | . | .
O=C(O)c1cnc(-c2ccccc2)nc1Sc1cccc(Cl)c1 | i | 2 | i | 9 | . | . | . | .
Cc1cc2ccccc2cc1C(=O)c1ccccc1 | . | 0 | i | -7 | . | . | . | .
COc1cc(NS(=O)(=O)c2ccc(OC)c(C)c2C)c(OC)cc1Cl | 25* | -5 | i | -5 | 54%* | i | -0.72 | -4
CCOC(=O)c1sc(N(Cc2ccccc2)C(=O)CCl)nc1C | i | 2 | i | 0 | . | . | . | .
CC[n+]1c(/C=C(\C)Nc2ccccc2)sc2ccccc21 | i | -2 | i | 1 | . | . | . | .
C=CCc1cc(OC)ccc1OCC(O)CN1CCN(c2ccc(OC)cc2)CC1 (stereo not given) | 25*! | 3 | i | 4 | i | i | -1.2 | -14
COc1ccc([N+](=O)[O-])cc1NCc1ccccc1 | i | 20 | i | 3 | . | . | . | .
Cc1cc(C(=O)COc2cccc(-n3cnnn3)c2)c(C)n1-c1ccccc1 | 100* | 9 | i | -2 | i | i | -0.95 | -3
COc1ccccc1C(=O)Nc1ccnn1C1CCN(C2CCCCC2)CC1 | . | 0 | . | 0 | . | . | . | .
COc1ccc(OC)c(S(=O)(=O)Nc2cc(OC)c(Cl)cc2OC)c1 | i | 7 | i | -1 | . | . | . | .
CCc1ccc(C(=O)Nc2ccc(OC)c(S(=O)(=O)N3CCCCC3)c2)cc1 | . | 20 | i | -3 | . | . | . | .
O=C(NCCCc1ccccc1)C(=O)NCC1OCCN1S(=O)(=O)c1ccc(F)cc1 (stereo not given) | 25* | 4 | i | 1 | i | i | -1 | -8
O=C(COc1ccc(F)cc1)c1ccc2c(c1)CCCC2 | 100* | -1 | i | -14 | i | i | -1.1 | -20
Cc1nnc2ccc(N3CCCC3)nn12 | 25* | -2 | i | 0 | i | i | -0.94 | -19
CCOc1cc(CNCCO)cc(Br)c1OCc1ccc(Cl)cc1 | i | -14 | i | -2 | . | . | . | .
Cc1cc(Br)ccc1NC(=O)CN(C)C(=O)C1CCN(C(=O)c2ccc(Cl)cc2)CC1 | . | 10 | i | -2 | . | . | . | .
CCc1c(C)nc2nc(SCc3ccccc3Cl)[nH]n2c1=O | 100* | 2 | i | 1 | 26%* | 34%* | -1 | -29
CCN1/C(=C/C=C/C=C/c2sc3ccccc3[n+]2CC)Sc2ccccc21 | i | . | . | . | . | . | . | .
SMILES | TMEM16A inh | MT1-MMP act inh | ANO1 activ | DAGLB inhibitor | TMEM16A reconf | TMEM16A Ca cntr | Parental YFP cnt | ClC-1 inh
CCC1(C)Cc2c(sc3[nH]c(=O)[nH]c(=O)c23)CS1 (stereo not given) | 100* | -1 | i | 2 | i | i | -1.1 | -10
Fc1ccc2[nH]c3c(NCc4ccccc4)ncnc3c2c1 | 100* | 18 | i | -12 | 66%* | i | -1 | -26
CCCN1CCc2c(sc(NC(=O)c3ccc(S(=O)(=O)N(C)c4ccccc4)cc3)c2C(=O)NC)C1 | i | -76 | i | -7 | 24%* | i | -0.77 | 4
N#Cc1c(N2CCN(C(=O)c3ccco3)CC2)nc(-c2ccccc2)c2c1CCCC2 | 100* | -17 | i | -5 | 24%* | i | -1.2 | -12
Cc1ccc(NC(=O)CSC2=C(C#N)C(c3ccco3)CC(=O)N2)cc1 (stereo not given) | 25* | 6 | i | -2 | i | i | -1 | -12
CC1(C(=O)NS(=O)(=O)c2cccc(C#N)c2)CCN1C(=O)CC1CCCCC1 (stereo not given) | . | 1 | . | . | . | . | . | .
CC1CC(C)CN(CC(=O)Nc2cc(S(=O)(=O)N3CCOCC3)ccc2N2CCCC2)C1 (stereo not given) | . | -3 | i | -1 | . | . | . | .
CN(C(=O)c1cc(-c2cccs2)nn1-c1ccccc1)C1CCS(=O)(=O)C1 (stereo not given) | . | -2 | . | -8 | . | . | . | .
O=C(Nc1nnc(C(F)(F)F)s1)C1COc2ccccc2O1 (stereo not given) | 100* | 2 | i | 5 | 30%* | i | -1.1 | -17
COc1ccc(S(=O)(=O)N(C)C[C@@H]2OCCCC[C@@H](C)Oc3ccc(NS(=O)(=O)c4cccs4)cc3C(=O)N([C@H](C)CO)C[C@@H]2C)cc1 | . | -8 | . | -3 | . | . | . | .
CCN(CC)c1ccc(Nc2nc(N3CCOCC3)c3ccccc3n2)cc1 | 100* | 2 | i | 1 | i | i | -1.2 | -18
Cc1ccccc1OCCOC(=O)c1ccc(S(=O)(=O)N2CCCC2)cc1 | . | -1 | i | -13 | . | . | . | .
O=C(Nc1cccc(F)c1)N(Cc1ccc(Cl)cc1)CC(O)C(F)(F)F (stereo not given) | 100* | 1 | i | -1 | 78%* | i | -0.89 | -19
O=C(Nc1ccccc1N1CCCCC1)c1ccccc1F | 25* | -5 | i | -9 | i | i | -0.91 | -4
COc1ccccc1OCC(=O)NNc1c2ccccc2nc2ccccc12 | 25* | 13 | i | 3 | 17%* | i | -1 | -4
O=C(Nc1nnc(-c2ccccc2Cl)o1)c1nc2ccccc2s1 | 100* | 4 | i | 9 | i | i | -1.1 | -16
CCOc1cc(/C=C2\N=C(SC)SC2=O)cc([N+](=O)[O-])c1OC(C)=O | 100* | 0 | i | 10 | i | i | -0.94 | -3
